Format in all cases: functional
Experiment [1] is filed under the species Rattus norvegicus. The experiment in a line: Inhibitory activity against Hippocampal Excitatory Neurotransmission using lateral perforant path (LPP)in rat hippocamapl slice Tested as racemic mixtures. The method in brief: (§1)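 Rat transverse hippocampal slices (450 μm) from urethane-anesthetized animals, held in oxygenated bicarbonate medium, pH 7.4. Recording in a microperfusion chamber at 34 °C. Field potentials in the dentate molecular layer: outer third for LPP, middle third for MPP. Placement checked with L-AP4. Drug started at threshold and doubled every 4 min. IC50 taken from fractional response versus log concentration, as a weighted mean.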

The species named for experiment [2] is Rattus norvegicus. The experiment in a line: Inhibitory activity against Hippocampal Excitatory Neurotransmission using medial perforant path (MPP) in rat hippocamapl slice Tested as racemic mixtures. A digest of the protocol: as §1
A short description of experiment [3]: Ratio is IC50 vales of medial perforant path (MPP) to that of lateral perforant path (LPP). A digest of the protocol: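 Ratio of MPP to LPP IC50 values from rat hippocampal slice field-potential recordings. Dentate molecular layer recorded, middle third (MPP) and outer third (LPP), at 34 °C. Concentration doubled every 4 min. Each IC50 is a weighted mean taken from fractional-response versus log-concentration curves.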

[4] abbreviates: Rattus norvegicus, Perforant path.

A word on the IC50: it is the concentration that inhibits the measured activity by half. `N[C@]1(C(=O)O)CC[C@@H](P(=O)(O)O)C1`: the IC50 turned out to be 960 µM in the experiment filed under Rattus norvegicus [1] (setting [4]) and 2400 µM in the experiment listed under Rattus norvegicus [2] (setting [4]). Moreover, the Ratio in experiment [3] is on record as 2.5.

As for `NC1(C(=O)O)CC1CP(=O)(O)O` (stereo in doubt; 5), the values for the IC50 in the experiment listed under Rattus norvegicus [1] and in the experiment listed under Rattus norvegicus [2] were 18 µM and 1580 µM, respectively. In addition, the Ratio in experiment [3] came to 88.

As to `N[C@@H](CCP(=O)(O)O)C(=O)O`, the Ratio in experiment [3] is on record as 18.

Take `N[C@]1(C(=O)O)CC[C@H](P(=O)(O)O)C1`: the IC50 was found to be 130 µM in the experiment filed under Rattus norvegicus [1] (setting [4]) and 1850 µM in the experiment listed under Rattus norvegicus [2] (setting [4]). The Ratio in experiment [3] is given as 31.

Consider `NC1(C(=O)O)CC1CP(=O)(O)O` (stereo in doubt; 6), for which the IC50 was 17 µM in the experiment listed under Rattus norvegicus [1] (setting [4]) and 81 µM in the experiment filed under Rattus norvegicus [2]. In addition, in experiment [3], the Ratio was found to be 4.8.

For the origin of these results see ChEMBL document CHEMBL1125849, “Synthesis of the 2-amino-4-phosphonobutanoic acid analogues (E)- and (Z)-2-amino-2,3-methano-4-phosphonobutanoic acid and their evaluation as inhibitors of hippocampal excitatory neurotransmission” (J Med Chem, 1991).
